From ChEMBL document CHEMBL5131404, “Lipophilic quinolone derivatives: Synthesis and in vitro antibacterial evaluation” (2022)
≈ marks a conversion by molar mass, not a printed value.

Experiments:
Assay type in all cases: functional
Neisseria gonorrhoeae [1] = test: Antibacterial activity against Neisseria gonorrhoeae WHO O
In short: (§1)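 Agar dilution MIC. Strains were cultured on GC agar with 2% v/v Vitox and 1% haemoglobin. Suspensions of 10^5 CFU/mL were spotted in duplicate onto the same supplemented GC agar containing various compound concentrations, then incubated 24-48 h at 37°C in 5% CO2. The MIC is the lowest concentration inhibiting growth, from at least three independent experiments.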

Neisseria gonorrhoeae [2] = test: Antibacterial activity against Neisseria gonorrhoeae ATCC 19424; in short: as §1
Neisseria gonorrhoeae [3] = test: Antibacterial activity against Neisseria gonorrhoeae WHO E; in short: as §1
Pseudomonas aeruginosa [4] = test: Antibacterial activity against Pseudomonas aeruginosa 143
In short: (§2)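 Broth microdilution MIC following CLSI guidelines. Strains were grown on Mueller-Hinton agar beforehand. The MIC is the lowest compound concentration that inhibits bacterial growth, determined at least three times in independent experiments.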

Staphylococcus aureus [5] = test: Antibacterial activity against Staphylococcus aureus ATCC 29213; in short: as §2
Neisseria gonorrhoeae [6] = test: Antibacterial activity against Neisseria gonorrhoeae WHO C; in short: as §1
Staphylococcus aureus [7] = test: Antibacterial activity against methicillin-resistant Staphylococcus aureus 196
In short: (§3)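 Strains grown on Mueller-Hinton agar. MIC by broth microdilution following CLSI guidelines, taken as the lowest concentration inhibiting bacterial growth. Determined at least three times in independent experiments.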

Neisseria gonorrhoeae [8] = test: Antibacterial activity against Neisseria gonorrhoeae WHO B; in short: as §1
Neisseria gonorrhoeae [9] = test: Antibacterial activity against Neisseria gonorrhoeae WHO Q; in short: as §1
Escherichia coli [10] = test: Antibacterial activity against Escherichia coli ATCC 35218; in short: as §2
Pseudomonas aeruginosa [11] = test: Antibacterial activity against Pseudomonas aeruginosa ATCC 27853; in short: as §2
Neisseria gonorrhoeae [12] = test: Antibacterial activity against Neisseria gonorrhoeae Barla194; in short: as §1
Neisseria gonorrhoeae [13] = test: Antibacterial activity against Neisseria gonorrhoeae WHO A; in short: as §1
Staphylococcus aureus [14] = test: Antibacterial activity against methicillin-resistant Staphylococcus aureus 197; in short: as §3
Streptococcus pneumoniae = test: Antibacterial activity against Streptococcus pneumoniae ATCC 49169; in short: as §2
Acinetobacter baumannii [15] = test: Antibacterial activity against Acinetobacter baumannii 140; in short: as §2
Escherichia coli [16] = test: Antibacterial activity against Escherichia coli 202; in short: as §2
Acinetobacter baumannii [17] = test: Antibacterial activity against Acinetobacter baumannii ATCC 19606; in short: as §2
Neisseria gonorrhoeae [18] = test: Antibacterial activity against Neisseria gonorrhoeae WHO M
In short: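 Agar dilution on GC agar base with 2% v/v Vitox and 1% haemoglobin containing graded compound concentrations. Suspensions at 10^5 CFU/mL spotted in duplicate. Incubation 24-48h, 37°C, 5% CO2. MIC taken as the lowest concentration inhibiting growth, determined at least three times in independent experiments.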

Neisseria gonorrhoeae [19] = test: Antibacterial activity against Neisseria gonorrhoeae WHO G; in short: as §1
Escherichia coli [20] = test: Antibacterial activity against Escherichia coli 203; in short: as §2
Pseudomonas aeruginosa [21] = test: Antibacterial activity against Pseudomonas aeruginosa 142; in short: as §2
Acinetobacter baumannii [22] = test: Antibacterial activity against Acinetobacter baumannii 139; in short: as §2
Neisseria gonorrhoeae [23] = test: Antibacterial activity against Neisseria gonorrhoeae WHO K; in short: as §1
Neisseria gonorrhoeae [24] = test: Antibacterial activity against Neisseria gonorrhoeae WHO Z; in short: as §1

Compound	MIC (Neisseria gonorrhoeae [1])	MIC (Neisseria gonorrhoeae [2])	MIC (Neisseria gonorrhoeae [3])	MIC (Pseudomonas aeruginosa [4])	MIC (Staphylococcus aureus [5])	MIC (Neisseria gonorrhoeae [6])	MIC (Staphylococcus aureus [7])	MIC (Neisseria gonorrhoeae [8])	MIC (Neisseria gonorrhoeae [9])	MIC (Escherichia coli [10])	MIC (Pseudomonas aeruginosa [11])	MIC (Neisseria gonorrhoeae [12])	MIC (Staphylococcus aureus [14])	MIC (Streptococcus pneumoniae)	MIC (Acinetobacter baumannii [15])	MIC (Escherichia coli [16])	MIC (Acinetobacter baumannii [17])	MIC (Escherichia coli [20])	MIC (Pseudomonas aeruginosa [21])	MIC (Acinetobacter baumannii [22])	other results
CCCCCCCCN1CCN(c2c(F)cc3c(=O)c(C(=O)O)cn(C4CC4)c3c2OC)CC1	0.03 µg/mL (≈ 0.0633 µM)	0.25 µg/mL (≈ 0.528 µM)	0.03 µg/mL (≈ 0.0633 µM)	> 64 µg/mL	4 µg/mL (≈ 8.45 µM)	0.5 µg/mL (≈ 1.06 µM)	4 µg/mL (≈ 8.45 µM)	0.12 µg/mL (≈ 0.253 µM)	0.5 µg/mL (≈ 1.06 µM)	≥ 64 µg/mL	> 64 µg/mL	128 µg/mL (≈ 270 µM)	8 µg/mL (≈ 16.9 µM)	32 µg/mL (≈ 67.6 µM)	64 µg/mL (≈ 135 µM)	2 µg/mL (≈ 4.22 µM)	16 µg/mL (≈ 33.8 µM)	> 64 µg/mL	> 64 µg/mL	16 µg/mL (≈ 33.8 µM)	MIC (Neisseria gonorrhoeae [13]): 0.03 µg/mL (≈ 0.0633 µM); MIC (Neisseria gonorrhoeae [18]): 16 µg/mL (≈ 33.8 µM); MIC (Neisseria gonorrhoeae [19]): 0.25 µg/mL (≈ 0.528 µM); MIC (Neisseria gonorrhoeae [23]): 256 µg/mL (≈ 541 µM); MIC (Neisseria gonorrhoeae [24]): > 32 µg/mL
CCCCCCCCCCCN1CCN(c2c(F)cc3c(=O)c(C(=O)O)cn(C4CC4)c3c2OC)CC1		0.5 µg/mL (≈ 0.97 µM)		> 64 µg/mL	32 µg/mL (≈ 62.1 µM)		64 µg/mL (≈ 124 µM)			16 µg/mL (≈ 31 µM)	> 64 µg/mL		≥ 64 µg/mL	8 µg/mL (≈ 15.5 µM)	64 µg/mL (≈ 124 µM)	≥ 64 µg/mL	64 µg/mL (≈ 124 µM)	> 64 µg/mL	> 64 µg/mL	≥ 64 µg/mL	
CCCCCCCCCCCCCCN1CCN(c2c(F)cc3c(=O)c(C(=O)O)cn(C4CC4)c3c2OC)CC1		0.12 µg/mL (≈ 0.215 µM)		> 64 µg/mL	32 µg/mL (≈ 57.4 µM)		> 64 µg/mL			32 µg/mL (≈ 57.4 µM)	> 64 µg/mL		> 64 µg/mL	8 µg/mL (≈ 14.3 µM)	≥ 64 µg/mL	64 µg/mL (≈ 115 µM)	64 µg/mL (≈ 115 µM)	> 64 µg/mL	> 64 µg/mL	≥ 64 µg/mL	
COc1c(N2C[C@@H]3CCCN[C@@H]3C2)c(F)cc2c(=O)c(C(=O)O)cn(C3CC3)c12 [MOXIFLOXACIN]	0.016 µg/mL (≈ 0.0399 µM)	0.06 µg/mL (≈ 0.149 µM)	0.004 µg/mL (≈ 0.00996 µM)	16 µg/mL (≈ 39.9 µM)	0.06 µg/mL (≈ 0.149 µM)	0.016 µg/mL (≈ 0.0399 µM)	0.5 µg/mL (≈ 1.25 µM)	0.008 µg/mL (≈ 0.0199 µM)	0.016 µg/mL (≈ 0.0399 µM)		1 µg/mL (≈ 2.49 µM)	16 µg/mL (≈ 39.9 µM)	1 µg/mL (≈ 2.49 µM)	0.06 µg/mL (≈ 0.149 µM)	4 µg/mL (≈ 9.96 µM)	0.5 µg/mL (≈ 1.25 µM)	0.25 µg/mL (≈ 0.623 µM)		8 µg/mL (≈ 19.9 µM)	2 µg/mL (≈ 4.98 µM)	MIC (Neisseria gonorrhoeae [13]): 0.004 µg/mL (≈ 0.00996 µM); MIC (Neisseria gonorrhoeae [18]): 2 µg/mL (≈ 4.98 µM); MIC (Neisseria gonorrhoeae [19]): 0.03 µg/mL (≈ 0.0747 µM); MIC (Neisseria gonorrhoeae [23]): 2 µg/mL (≈ 4.98 µM); MIC (Neisseria gonorrhoeae [24]): 2 µg/mL (≈ 4.98 µM)
CCCCCCCCCCN1CCN(c2c(F)cc3c(=O)c(C(=O)O)cn(C4CC4)c3c2OC)CC1	1 µg/mL (≈ 1.99 µM)	0.12 µg/mL (≈ 0.239 µM)	0.25 µg/mL (≈ 0.498 µM)	> 64 µg/mL	32 µg/mL (≈ 63.8 µM)	1 µg/mL (≈ 1.99 µM)	≥ 64 µg/mL	1 µg/mL (≈ 1.99 µM)	2 µg/mL (≈ 3.99 µM)	≥ 32 µg/mL	> 64 µg/mL	256 µg/mL (≈ 510 µM)	> 64 µg/mL	> 64 µg/mL	64 µg/mL (≈ 128 µM)	≥ 64 µg/mL	64 µg/mL (≈ 128 µM)	> 64 µg/mL	> 64 µg/mL	≥ 64 µg/mL	MIC (Neisseria gonorrhoeae [13]): 0.5 µg/mL (≈ 0.997 µM); MIC (Neisseria gonorrhoeae [18]): ≥ 64 µg/mL; MIC (Neisseria gonorrhoeae [19]): 8 µg/mL (≈ 15.9 µM); MIC (Neisseria gonorrhoeae [23]): 256 µg/mL (≈ 510 µM); MIC (Neisseria gonorrhoeae [24]): ≥ 64 µg/mL
CCCCCCCCCN1CCN(c2c(F)cc3c(=O)c(C(=O)O)cn(C4CC4)c3c2OC)CC1		0.25 µg/mL (≈ 0.513 µM)		≥ 64 µg/mL	8 µg/mL (≈ 16.4 µM)		≥ 64 µg/mL			8 µg/mL (≈ 16.4 µM)	> 64 µg/mL		> 64 µg/mL	2 µg/mL (≈ 4.1 µM)	64 µg/mL (≈ 131 µM)	8 µg/mL (≈ 16.4 µM)	64 µg/mL (≈ 131 µM)	> 64 µg/mL	≥ 64 µg/mL	64 µg/mL (≈ 131 µM)	
